Screens (PubChem)
This is a sample that favours compounds with a hit; in the whole collection about 1.5% have one here.
APJ antagonist: APJ receptor antagonism; P35414; CHO-K1 APJ beta-arrestin complementation, luminescence; inhibition, % at 20 µM; hit rate 0.32% among 330,000; AID 2521;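 active = inhibition above about 40% at 20 µM, limit read from the data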;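 also: cells challenged with 10 nM apelin-13 agonist together with compound; plate controls were apelin-13 plus DMSO wells for no effect and DMSO wells lacking apelin-13 for full effect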
EBI2 antag: blocks human EBI2 receptor beta-arrestin signaling; hit rate 0.81% among 360,000; P32249; EBI2 beta-arrestin recruitment, luminescence, 7a,25-OHC stimulated; inhibition, % at 5 µM; in the data active = inhibition above about 38%;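 also: enzyme fragment complementation signal reports receptor beta-arrestin coupling in cells; 0% = agonist plus DMSO wells and 100% = wells without agonist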
CXCR6 block: CXCR6 (human) receptor inhibition; CHO-K1 PathHunter CXCR6 beta-arrestin, luminescence; hit rate 0.36% among 360,000; inhibition, % at 20 µM; in the data active = inhibition above about 34%, passing the limit was not always enough;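 also: antagonist mode with CXCL16 agonist at 10 nM final; 0% = 10 nM CXCL16 with DMSO and 100% = unstimulated wells without agonist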
Target sequence (O00574 whole entry, looked up): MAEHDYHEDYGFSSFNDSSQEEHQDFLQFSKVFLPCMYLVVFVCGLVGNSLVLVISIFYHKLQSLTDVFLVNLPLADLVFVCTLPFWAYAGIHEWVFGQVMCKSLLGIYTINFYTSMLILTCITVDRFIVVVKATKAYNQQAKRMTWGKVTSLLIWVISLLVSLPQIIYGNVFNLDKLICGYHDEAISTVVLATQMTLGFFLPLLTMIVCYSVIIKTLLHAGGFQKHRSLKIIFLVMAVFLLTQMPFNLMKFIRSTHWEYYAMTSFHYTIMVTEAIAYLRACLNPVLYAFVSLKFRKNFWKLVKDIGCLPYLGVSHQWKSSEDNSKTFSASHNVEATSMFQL
CCR6 antag: antagonists of human CCR6 receptor. AID 493098. P51684. inhibition, % at 20 µM. CHO-K1 CCR6 PathHunter beta-arrestin, luminescence, CCL20-stimulated. hit rate 0.49% among 340,000;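 active = compounds whose inhibition of the agonist-driven luminescence signal at 20 µM reaches about 50%, limit read from the data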;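 also: cells stimulated with CCL20 at 14 nM final; plate controls were DMSO with CCL20 for no effect and DMSO without agonist for full effect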
APJ ag: activates the human apelin receptor APJ; CHO-K1 APJ PathHunter beta-arrestin, luminescence; 0% DMSO wells, 100% apelin; activation, % at 20 µM; hit rate 0.11% among 330,000; AID 2520;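 active = activation more than six SD over the plate average, tested at 20 µM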;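 also: 0% = DMSO alone and 100% = apelin-13 at 10 nM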
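Test system: CHO-K1 APJ beta-arrestin complementation cell line. Amount: cell density 1000 per well. Controls: DMSO negative, 10 nM Apelin-13 positive. Signal: luminescent beta-gal fragment complementation, chemiluminescent substrate. Read-out basis: agonist-driven arrestin binding to APJ. Timing: compound stimulation 90 min at 25 °C, detection 60 min.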
Starred values were filed as active, the others as inactive; x = no result given.

SMILES	APJ antagonist	EBI2 antag	CXCR6 block	CCR6 antag	APJ ag
Cc1ccc(C(=O)NN2C(=O)C3C4c5ccccc5C(c5ccccc54)C3C2=O)cc1 (configuration not stated)	-17	-2	-16	4	4
O=c1[nH]cc(N(CCO)CCO)c(=O)[nH]1	-5	-7	2	-1	-3
O=C(COc1ccc(S(=O)(=O)N2CCCC2)cc1)NCc1ccccn1	16	-1	-2	12	1
C#CCOCCOCCOCCNc1nc(N2CCN(C(=O)CCCCCCCCCCNC(=O)[C@H]([C@@H](C)CC)n3cc(CCCCN=C(N)N)nn3)CC2)nc(N2CCN(C(=O)CCCCCCCCCCNC(=O)[C@H](CCCN=C(N)N)n3cc(C[C@@H](C)CC)nn3)CC2)n1	35	x	x	x	73*
Cn1c(=O)c2cc3ccccc3nc2n(C)c1=O	16	1	-1	-8	-7
O=C(O)CN1C(=O)C=CC1=O	x	5	-16	x	x
Cc1oc2ccc(O)cc2c1C(=O)c1ccc([N+](=O)[O-])cc1	-48	-17	-26	2	10
COc1ccc2sc(-c3ccccc3OC)c(-c3ccc(OCCN(C)C)cc3)c2c1	x	-2	-3	52*	x
CS(=O)(=O)c1ccc(S(=O)CC(=O)Oc2ccc(Cl)cc2)c([N+](=O)[O-])c1 (configuration not stated)	-9	x	x	61*	-4
COc1cc(C#Cc2ccc3cc(C(C)(C)O)oc(=O)c3c2)cc(OC)c1	7	17	0	-12	-2
O=C(CCOc1ccccc1)OCC(=O)c1cc2ccccc2o1	36	-8	29	85*	-10
O=C(NCCCN1CCCC1)c1ccc2c(c1)N(Cc1ccccc1F)C(=O)c1ccccc1S2(=O)=O	0	12	4	15	-1
Cc1cc(C)c2c(c1)/C(=C/C(=O)c1ccc(Br)s1)C(=O)N2	-2	74*	9	15	2
CN1CCN(C(=O)/C=C/c2ccc([N+](=O)[O-])cc2)CC1	-5	22	-2	10	0
COc1ccccc1CNC(=O)COC(=O)c1cc(-c2ccco2)nc2ccccc12	16	-3	17	50*	-5
CCC1NC(=O)c2cc3ccccc3cc2-n2c1nc1ccc(F)cc1c2=O (configuration not stated)	x	8	-10	x	x
CC1=CC(=Nc2c(C)n(C)n(-c3ccccc3)c2=O)C=C(C)C1=O	19	4	17	24	-2
Cc1c(N/N=C(\C#N)C(=O)c2ccc(Cl)cc2)c(=O)n(-c2ccccc2)n1C	x	14	77*	81*	x
CC1=NN(c2ccc(Cl)cc2)C(=O)/C1=C\c1cccn1-c1ccc(S(N)(=O)=O)cc1	36	60*	5	32	-2
C=CCn1c2ccccc2c2nnc(SCC(=O)Nc3cc(C)on3)nc21	38	8	13	55*	-7
O=C1C=C(c2cc(F)ccc2F)C[C@@H](c2ccc(Cl)cc2)C1	6	29	-5	22	-4
O=C(O)c1ccc(N2C(=O)/C(=C/C=C/c3ccccc3)SC2=S)cc1	2	-3	-1	14	-1
COc1ccc(N/N=C(/N=Nc2nc(C)cc(=O)[nH]2)c2ccccc2)cc1	22	22	33*	47	-4
CC(C)(C)c1ccc(S(=O)(=O)/N=C2\C=C(NS(=O)(=O)c3ccccc3)C(=O)c3ccccc32)cc1	0	-3	28	50*	-4
O=c1ccc(N=Nc2ccccc2)ccc1O	x	-5	29	66*	x
SMILES	APJ antagonist	EBI2 antag	CXCR6 block	CCR6 antag	APJ ag
O=C(/C(=C\c1ccccc1)c1nc2ccccc2[nH]1)c1ccc(Cl)cc1	8	48*	8	19	4
O=C(N/N=C/C(Br)=C\c1ccccc1)c1cccs1	-7	4	-7	11	3
COc1cc(/C=N/Nc2nc(C)nc3c2cnn3-c2ccccc2)ccc1O	x	56*	3	-2	x
Cc1ccc(S(=O)(=O)c2c(N)n(/N=C/c3ccco3)c3nc4ccccc4nc23)cc1C	-13	46*	7	7	3
N#CC(C#N)=NNc1ccc([N+](=O)[O-])cc1	26	13	43*	57*	-9
Cc1nn(Cc2c(F)c(F)c(F)c(F)c2F)c(C)c1NC(=O)c1ccc(COc2cc(Cl)ccc2Cl)cc1	4	51*	0	-12	-4
CC(C)C[C@H]1CN(CCCC[C@@H]2CNC(=O)C(=O)N2CCc2ccccc2)C(=O)C(=O)N1Cc1ccccc1	x	2	-7	x	x
CCn1c2ccccc2c2nnc(SCc3ccccc3)nc21	3	8	8	22	-4
CNC(CC(=O)c1ccc([N+](=O)[O-])cc1)C(Cl)(Cl)Cl (configuration not stated)	x	-1	90*	x	x
COc1ccc(NC(=O)C(NC(C)=O)C(=O)Nc2ccc(F)cc2)cc1 (configuration not stated)	21	13	7	7	-1
O=C(CSCc1ccc(Cl)cc1)Nc1ccc(-c2nnc(-c3ccccc3)o2)cc1	45*	-19	-17	-14	1
O=C(NCc1ccccc1)C(c1ccc(-c2ccccc2)cc1)N1CCN(C(=O)C2CCCO2)CC1 (configuration not stated)	x	-1	x	x	x
N#C/C(=C\c1ccco1)C(=O)NCC1CCCO1 (configuration not stated)	-5	-3	4	-11	-1
CCN(CC)CC(=O)c1c(N)n(Cc2ccccc2)c(=O)n(C)c1=O	-5	-7	-8	1	-3
CC(C)c1ccc(NC(=S)NCCc2c[nH]c3ccccc23)cc1	2	40	-8	22	-1
CCN(C(=O)c1cnc(NC(C)C)cc1C(F)(F)F)c1ccc(Cl)cc1Cl	19	14	10	16	-5
O=C(O)c1ccccc1NS(=O)(=O)c1ccc(N/N=C/c2ccc(O)c(O)c2)c([N+](=O)[O-])c1	x	6	22	50*	x
Cc1ccccc1C1=C/C(=C(\SS/C(C(=O)c2ccc(OCC(=O)O)c(Cl)c2Cl)=C2\C=C(c3ccccc3C)SS2)C(=O)c2ccc(OCC(=O)O)c(Cl)c2Cl)SS1	x	13	29	62*	x
S=C(NCc1ccccn1)NN=Cc1ccccn1	x	-18	34	61*	x
c1ccc(N=NC2=NN(c3ccccc3)CS2)cc1	x	-1	42*	x	x
COc1ccc(CCNC(=O)C2CCN(C(=O)c3ccccc3)CC2)cc1	5	x	x	57*	-3
O=C(N/N=C\c1cc(Br)ccc1O)c1ccc(S(=O)(=O)N2CCCCC2)cc1	-12	58*	-3	15	0
COc1cc(/C=N/NC(=O)c2cccc([N+](=O)[O-])c2)ccc1OCc1ccccc1	-24	30	1	17	2
Clc1ccc(CN(Cc2ccccc2)C(c2cccs2)c2nnnn2C2CCCC2)cc1 (configuration not stated)	14	31	5	1	-2
CCCc1nc(SCC(=O)NNC(=O)C2CCCCC2)c2ccccc2n1	7	-6	-2	-10	-2
O=C1Nc2ccc(Br)cc2/C1=N\N=C\C1=C(N2CCOCC2)C(=C/c2ccccc2)/CC1	x	7	41*	55*	x
